The nature of series [1]: Inhibition of Staphylococcus aureus FabI using t-o-NAC-thioester as substrate by spectrophometric method.
Series [2] deals with Mycobacterium tuberculosis. Briefly: Antimycobacterial activity against Mycobacterium tuberculosis H37Rv measured after 5 days by MTT dye based two-fold microdilution method. The format is functional. To be noted: 120 h. The essentials: (§1)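 Two-fold serial dilution in 96-well plates in Middlebrook 7H9 with 10% ADS and 1% glycerol (7H9-ADS-G). DMSO stocks were diluted to a top concentration of 100 μg/mL and down to 0.8 μg/mL, run in duplicate. Wells received mid-log bacilli in 7H9-ADS-G, incubated 5 days at 37 °C, then MTT for 24 h. MIC is the lowest concentration blocking yellow-to-purple change. Rifampicin was the control.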
Background: Tetrazolium assays rely on reduction of a dye to a coloured formazan, in cell work by metabolically active cells.

A short description of series [3]: Cytotoxicity against African green monkey Vero cells at 4.75 ug/ml measured after 48 hrs by neutral red assay. The series is classed as toxicity, cell-based. The settings on record: chlorocebus sabaeus. The essentials:
(§2)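 Vero (African green monkey kidney) cells were seeded at 25,000 cells/well and grown 24 h. Compounds were then added, with DMSO as vehicle control and doxorubicin as positive control, and incubated 48 h. Viable cells were counted by neutral red uptake. Highest concentration tested was 4.75 μg/mL. IC50 was read from logarithmic plots of growth inhibition versus concentration.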

Series [4] can be described thus: Therapeutic index, ratio of IC50 for cytotoxicity against African green monkey Vero cells to MIC for antimycobacterial activity against Mycobacterium tuberculosis H37Rv. The series is classed as cell-based. The settings on record: read-out: TI. The procedure, abridged: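 Vero cells were seeded at 25,000/well, grown 24 h, then exposed to compound for 48 h, with a maximum of 4.75 μg/mL and DMSO as vehicle. Viability was read by neutral red uptake. IC50 came from log plots of growth inhibition versus concentration. The index is cytotoxic IC50 divided by MIC against H37Rv from the MTT microdilution assay.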

The subject of series [5] is Mycobacterium tuberculosis. As to the kind of experiment: Inhibition of Mycobacterium tuberculosis InhA assessed as remaining activity at 20 uM using trans-2-dodecenoyl-coenzyme A as substrate relative to control. The essentials: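 Wild-type InhA (100 nM) started the reaction with 25 μM trans-2-dodecenoyl-CoA, 250 μM NADH and 20 μM inhibitor in 30 mM PIPES, 150 mM NaCl, pH 6.8. Initial velocity was compared with an inhibitor-free control; remaining activity is vi/v0.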

Series [6] deals with Mycobacterium tuberculosis. Briefly: Antimycobacterial activity against Mycobacterium tuberculosis isolate 164 measured after 5 days by MTT dye based two-fold microdilution method. The series is classed as functional. The settings on record: isolate 164, 120 h. The procedure, abridged:
as §1

Series [7] concerns Mycobacterium tuberculosis. As to the kind of experiment: Antimycobacterial activity against Mycobacterium tuberculosis isolate 304 measured after 5 days by MTT dye based two-fold microdilution method. To be noted: isolate 304, 120 h. The series is classed as functional. The procedure, abridged: as §1
In series [8] the test system is Mycobacterium tuberculosis. Briefly: Antimycobacterial activity against Mycobacterium tuberculosis isolate 51 measured after 5 days by MTT dye based two-fold microdilution method. The format is functional. The settings on record: isolate 51, 120 h. The procedure, abridged:
as §1

Series [9] is described as follows: Cytotoxicity against African green monkey Vero cells measured after 48 hrs by neutral red assay. To be noted: African green monkey (Chlorocebus sabaeus). The series is classed as toxicity, cell-based. The procedure, abridged:
as §2

Series [10] relates to Mycobacterium tuberculosis. As to the kind of experiment: Antimycobacterial activity against Mycobacterium tuberculosis isolate 598 measured after 5 days by MTT dye based two-fold microdilution method. The series is classed as functional. To be noted: isolate 598, 120 h. The procedure, abridged: as §1
In series [11] the test system is Mycobacterium tuberculosis. As to the kind of experiment: Antimycobacterial activity against Mycobacterium tuberculosis H37Rv ATCC 27294 measured after 10 days by broth dilution method. The series is classed as functional. The settings on record: H37Rv ATCC 27294, 240 h. (In broth dilution the organism is exposed to a series of concentrations in liquid medium.)

Values after ≈ are worked out from the molar mass of the structure shown.

A word on the IC50: it is the point on the concentration scale where inhibition reaches its midpoint. Consider `CCCCCC/C=C\CCCCCCCC(=O)O` [PALMITOLEIC ACID], for which the IC50 in series [1] is 40 µM.
What is called MIC is the lowest concentration found to suppress growth. For the compound `CCCCCCCCCCCCCc1cn(CC(=O)OCC)nn1`, the MIC in [2] amounted to 296 µM (≈ 99.9 µg/mL). Moreover, the Activity result in [3] is listed as “Non-Toxic”.
The like results for `CCCCCCCCCCCCCn1cc(CO)nn1` were, in that order, 44 µM (≈ 12.4 µg/mL) and “Non-Toxic”.
As for `CCCCCCCCn1cc(CO)nn1`, in series [2], it took 473 µM (≈ 99.9 µg/mL) to inhibit growth (MIC). Also, in [3], the Activity entry is on record as “Non-Toxic”.
In [1], `CCCCC/C=C\C/C=C\C/C=C\C/C=C\CCCC(=O)O` [ARACHIDONIC ACID] came in with an IC50 of 40 µM.
For `CCCCCCCCn1cc(C(=O)O)nn1`, the MIC in series [2] worked out at 14 µM (≈ 3.15 µg/mL). Further, in series [3], the Activity result is “Non-Toxic”.
The corresponding values for `CCCCCCCCCCCCCn1cc(C(=O)OC)nn1` are 323 µM (≈ 100 µg/mL) and “Non-Toxic”.
As to `CCCCCCCCc1cn(CC(=O)OCC)nn1`, the selectivity ratio in series [4] is greater than 10. In addition, in series [5], the Activity was 90.1%. Besides, the MIC in series [2] came out at 1.9 µM (≈ 0.508 µg/mL); in series [6] it was 1.9 µM (≈ 0.508 µg/mL); in [7], 1.9 µM (≈ 0.508 µg/mL); in [8] it was 0.45 µM (≈ 0.12 µg/mL); in series [10] it was 1.9 µM (≈ 0.508 µg/mL). The same compound registered an IC50 at 48 h in series [9] greater than 17.8 µM.
Turning to `CCCc1cn(CCCCCC(=O)OCC)nn1`, in series [2], it took 394 µM (≈ 99.8 µg/mL) to inhibit growth (MIC). In series [3], the Activity entry is “Non-Toxic”.
Regarding `CCCCCCCCCCc1cn(CC(=O)OCC)nn1`, the selectivity ratio in [4] was greater than 10. Moreover, the Activity in series [5] is 99.3%. In series [2], this compound registered an MIC of 1.7 µM (≈ 0.502 µg/mL). The same compound gave an IC50 at 48 h in [9] greater than 16.1 µM.
As to `CCCCCc1cn(CC(=O)OCC)nn1`, the Activity in series [5] was 73.2%; in series [3], “Non-Toxic”. Also, the MIC in [2] was determined as 111 µM (≈ 25 µg/mL).
In [11], `CCCCCCCCCCCCCCCCO` [CETYL ALCOHOL] returned an MIC of 5 µg/mL.
For `COc1cccc2c1C(=O)c1c(O)c3c(c(O)c1C2=O)C[C@@](O)(C(=O)CO)C[C@@H]3O[C@H]1C[C@H](N)[C@H](O)[C@H](C)O1` [DOXORUBICIN], the IC50 at 48 h in series [9] worked out at 14 µM.
Consider `CCCCCCCCCCc1cn(CCCC(=O)OCC)nn1`, for which the minimum inhibitory concentration (MIC) in series [2] is 309 µM (≈ 100 µg/mL). Besides, the Activity result in series [3] is given as “Non-Toxic”.
The corresponding values for `CCCCCCCCCCCCCCCc1cn(CC(=O)OCC)nn1` are 17 µM (≈ 6.21 µg/mL) and “Non-Toxic”.
The like results for `CCCCCCCCCCc1cnnn1CC(=O)OCC` were, in that order, 84 µM (≈ 24.8 µg/mL) and “Non-Toxic”.
Turning to `CCCCCc1cn(CCCCCC(=O)OCC)nn1`, the MIC in series [2] was found to be 22 µM (≈ 6.19 µg/mL). Also, in series [3], the Activity entry is recorded as “Non-Toxic”.
The corresponding values for `CCCCCCCCc1cn(CCCCC(=O)OCC)nn1` are 40 µM (≈ 12.4 µg/mL) and “Non-Toxic”.
Regarding `CCCCC/C=C\C/C=C\CCCCCCCC(=O)O` [LINOLEIC ACID], the IC50 in series [1] was 40 µM.
As for `CCCCCCCCc1cn(CCCCCC(=O)OCC)nn1`, the MIC in series [2] came to 309 µM (≈ 100 µg/mL). For the same compound, the Activity result in [3] is listed as “Non-Toxic”.
Take `CC/C=C\C/C=C\C/C=C\CCCCCCCC(=O)O` [LINOLENIC ACID]: the IC50 in series [1] is 40 µM.
Consider `CCCc1cn(CC(=O)OCC)nn1`, for which the Activity in series [5] was 69%; in [3], “Non-Toxic”. For the same compound, in [2], the MIC amounted to 505 µM (≈ 99.6 µg/mL).
`CCCCCCCCCCCCCCO` [MYRISTYL ALCOHOL] displayed an MIC in series [11] of 5 µg/mL.
In [2], `CCCCCCCCCCc1cn(CCC(=O)OCC)nn1` registered an MIC of 20 µM (≈ 6.19 µg/mL). Besides, in series [3], the Activity entry is listed as “Non-Toxic”.
The corresponding values for `CCCCCCCCCCn1cc(CO)nn1` are 209 µM (≈ 50 µg/mL) and “Non-Toxic”.
On to `CCCCCCCCCCCCO` [DODECANOL], for which inhibition of growth in series [11] (MIC) required 5 µg/mL.
Take `CCCCCCCCCCc1cn(CCCCC(=O)OCC)nn1`: it took 37 µM (≈ 12.5 µg/mL) to inhibit growth in series [2] (MIC). The Activity result in series [3] was “Non-Toxic”.
For `CCCCCCCCCCO` [DECANOL], in series [11], the MIC came out at 800 µM.
Turning to `CCCCCCCCc1cn(CCCC(=O)OCC)nn1`, the MIC in series [2] stood at 21 µM (≈ 6.2 µg/mL). Also, the Activity result in series [3] is reported as “Non-Toxic”.
The corresponding values for `CCCCCCCCc1cnnn1CC(=O)OCC` are 93 µM (≈ 24.9 µg/mL) and “Non-Toxic”.
The corresponding values for `CCCCCCCCCCn1cc(C(=O)O)nn1` are 20 µM (≈ 5.07 µg/mL) and “Non-Toxic”.
`CCCCCCCC/C=C\CCCCCCCC(=O)O` [OLEIC ACID] yielded an IC50 in series [1] of 40 µM.
The compound `CCCCCCCCCCn1cc(C(=O)OC)nn1` displayed an MIC in [2] of 23 µM (≈ 6.15 µg/mL). Also, the Activity entry in series [3] is recorded as “Non-Toxic”.
In series [2], `CCCCCCCCn1cc(C(=O)OC)nn1` had an MIC of 52 µM (≈ 12.4 µg/mL). Besides, the Activity entry in series [3] is given as “Non-Toxic”.
The corresponding values for `CCCCCCCCc1cn(CCC(=O)OCC)nn1` are 22 µM (≈ 6.19 µg/mL) and “Non-Toxic”.
The like results for `CCCCCc1cn(CCCCC(=O)OCC)nn1` were, in that order, 23 µM (≈ 6.15 µg/mL) and “Non-Toxic”.
The corresponding values for `CCCCCc1cn(CCCC(=O)OCC)nn1` are 12 µM (≈ 3.04 µg/mL) and “Non-Toxic”.

(Values after ChEMBL document CHEMBL3877283, “Antitubercular activity of 1,2,3-triazolyl fatty acid derivatives” (Eur J Med Chem, 2017).)
